Compound activity (PubChem BioAssay)
Only some compounds are listed: those with a hit (about 2.6% of all), similar ones and a draw of the others.
FGF22 binding = shifts melting point of recombinant human FGF22. Q9HCT0. recombinant FGF22 thermal shift, SYPRO orange fluorescence; percent of sucrose octasulfate shift, DMSO zero. activity (Tm shift, normalised), % at 9.99 µM. 340,000 compounds, 1.5% hits. AID 651658;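 active = mean Tm shift, scaled 0 neutral to 100 positive control, at about 1.3% or above, every replicate too, limit read from the data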
Target sequence (Q9HCT0 whole entry, looked up): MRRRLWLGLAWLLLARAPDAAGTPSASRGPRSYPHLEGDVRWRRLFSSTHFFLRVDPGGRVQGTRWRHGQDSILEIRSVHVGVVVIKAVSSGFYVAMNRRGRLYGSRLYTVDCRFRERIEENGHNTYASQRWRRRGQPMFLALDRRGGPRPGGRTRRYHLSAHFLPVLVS
Casp6 inh = inhibitors of human caspase-6; purified caspase-6, Z-VEID-R110 cleavage fluorescence; P55212; 350,000 compounds, 0.53% hits; inhibition, % at 12.5 µM; AID 686996;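 active = mean inhibition across replicates at least about 35%, with every replicate also reaching that limit, limit read from the data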;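 also: 0% = median of neutral control wells and 100% = no fluorescence left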
UCH37 DUB inh = human UCH37 deubiquitinating enzyme inhibition; Q9Y5K5; purified proteasome/UCH37, Ub-AMC cleavage fluorescence; inhibition, % (no concentration beside the values); 330,000 compounds, 0.33% hits; AID 588478;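 active = mean inhibition over replicate wells above about 20%, limit read from the data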;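 also: 0% = compound-free wells with enzyme and 100% = wells lacking proteasome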
Target sequence (Q9Y5K5 whole entry, looked up): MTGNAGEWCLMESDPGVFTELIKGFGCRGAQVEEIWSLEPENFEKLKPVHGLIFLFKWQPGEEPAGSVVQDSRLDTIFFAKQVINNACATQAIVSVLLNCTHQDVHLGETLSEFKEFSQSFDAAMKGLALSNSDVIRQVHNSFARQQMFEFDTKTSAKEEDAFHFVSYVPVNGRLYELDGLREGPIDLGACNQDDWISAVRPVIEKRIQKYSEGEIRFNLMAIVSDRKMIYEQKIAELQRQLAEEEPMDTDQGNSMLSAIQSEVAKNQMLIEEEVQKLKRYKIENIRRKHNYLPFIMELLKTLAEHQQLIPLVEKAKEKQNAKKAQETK
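Material: Human UCH37 enzyme supplied as purified proteasome complex | Schedule: 30 min preincubation with enzyme, 25 min cleavage at room temperature | Detection: AMC fluorescence 355/460 nm | Measure: % inhibition of Ub-AMC cleavage fluorescence | Controls: Wells without proteasome as full block, compound-free enzyme plus substrate as uninhibited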
NSD2 HMT inh = inhibitors of human histone methyltransferase NSD2; O96028; inhibition, % at 12.5 µM; NSD2 peptide methylation, AlphaScreen, 120 min; 310,000 compounds, 0.54% hits; in the data active = inhibition above about 50%
SIRT5 block = blocks human SIRT5 desuccinylation of peptide; Purified SirT5, succinyl-peptide AMC, trypsin-coupled fluorescence; inhibition, % at 15 µM; 330,000 compounds, 1.1% hits; AID 652115; in the data active = inhibition above about 15%
Starred values were filed as active, the others as inactive; nt = no result shown.

SMILES	FGF22 binding	Casp6 inh	UCH37 DUB inh	NSD2 HMT inh	SIRT5 block
O=C(Nc1ccccc1)c1ccc(Cn2cc(C(F)(F)F)ccc2=O)cc1	nt	nt	1	1	nt
Cc1ccc(-c2ccc3c(c2)O[C@@H](CN(C)C(=O)Nc2ccc(F)cc2)[C@@H](C)CN([C@@H](C)CO)S3(=O)=O)cc1	1	2	nt	nt	11
CCOC(=O)C1(C)/C(=N/Nc2ccccc2OC)C(=O)C(=O)N1c1ccccc1 (stereo not given)	43*	2	9	2	0
CCOC(=O)c1sc(=NC(=O)c2ccc(OC(C)C)cc2)n(C)c1C	0	5	-72	43	-3
COc1ccccc1N1CCN(C(=O)C(C)CS(=O)(=O)c2ccc3c(c2)NC(=O)CS3)CC1 (stereo not given)	0	68*	7	2	0
c1ccc(CN2CCC(N3CCC(N4CCCCCC4)CC3)CC2)cc1	nt	-141	4	nt	32*
O=C(N/C(=C\c1cccs1)C(=O)N1CCOCC1)c1cccs1	0	-1	5	0	-4
C[C@@H]1CN([C@@H](C)CO)C(=O)c2cccc(NS(=O)(=O)c3ccc(Cl)cc3)c2O[C@H]1CN(C)Cc1ccc(C(=O)O)cc1	0	-1	nt	nt	-1
CCOC(=O)[C@H]1[C@@H]2C(=O)N3CCC[C@H]3[C@H](O[Si](C(C)C)(C(C)C)C(C)C)[C@H]2C=C2CCN(S(=O)(=O)c3ccc(C)cc3)C[C@H]21	0	-2	nt	nt	5
CC(CC(C)C)=NNc1ccc(S(N)(=O)=O)cc1[N+](=O)[O-]	nt	nt	9	nt	nt
Cc1nc2sc(C(=O)OCC(=O)N3c4ccccc4CC3C)c(C)c2c(=O)[nH]1 (stereo not given)	43*	-4	-4	nt	-3
Cc1[nH]nc2c1C(=NO)CCC2	nt	nt	0	nt	nt
O=C(N/N=C/c1ccncc1)c1cc([N+](=O)[O-])cc([N+](=O)[O-])c1	nt	nt	nt	-2	nt
CSc1nc(N)nc2c1ncn2CC(=O)NCC(c1ccccc1)c1ccccc1	1	3	3	nt	-1
COc1cc(Cl)c(C)cc1NC(=O)CSc1nnc(CCC(=O)O)c(=O)[nH]1	0	10	3	-3	22*
C[C@@H]1CN([C@@H](C)CO)S(=O)(=O)c2ccc(C#Cc3ccc(F)cc3)cc2O[C@@H]1CN(C)C(=O)NC1CCCCC1	0	0	nt	nt	16*
CC(=O)c1ccc(N=C2SCCCN2C(=O)C2CCCC2)cc1	43*	0	4	-2	0
C[C@@H]1CCCCO[C@H](CN(C)S(C)(=O)=O)[C@@H](C)CN([C@H](C)CO)C(=O)c2cc(NC(=O)NC3CCCCC3)ccc2O1	0	4	nt	nt	-2
COC(=O)c1sc(N2C(=O)C(=O)/C(=C(/O)c3ccccc3)C2c2ccco2)nc1C (stereo not given)	0	37*	10	3	5
CCNC(=O)C[C@@H]1CC[C@@H]2[C@H](COC[C@H](O)CN2C(=O)Nc2ccc(C(F)(F)F)cc2)O1	0	0	nt	nt	0
O=C(CNC(=O)c1ccccc1)OCc1nc2ccccc2s1	43*	3	3	2	-1
CCC(=O)c1ccc(OCC(=O)OCC(=O)c2c(N)n(C)c(=O)n(C)c2=O)cc1	0	-1	0	-1	-3
N/C(Cc1nc(-c2ccc(F)cc2)cs1)=N\O	0	-2	nt	0	5
CC(C)(C)C(=O)CNCC(=O)C(C)(C)C	1	0	3	4	25*
O=C(NCCc1ccccc1)C(=O)NN=Cc1ccc2c(c1)OCO2	nt	nt	1	nt	nt
SMILES	FGF22 binding	Casp6 inh	UCH37 DUB inh	NSD2 HMT inh	SIRT5 block
CCN(CC)C(=O)C1=C(C)N(Cc2ccccc2)C(=O)C(CC(=O)NCc2cccs2)C1 (stereo not given)	44*	-1	nt	nt	nt
CC(=O)N(C)C[C@@H]1Oc2cc(C#CC3CCCC3)ccc2S(=O)(=O)N([C@H](C)CO)C[C@@H]1C	0	4	nt	nt	5
Cc1nn(-c2ccccc2)c(C)c1/C=N/n1c(-c2ccc(Cl)cc2)n[nH]c1=S	0	2	nt	0	17*
COc1ccc(CNC(=O)C2(C)Cc3ccccc3C(=O)O2)cc1 (stereo not given)	44*	-3	3	1	1
CCOc1ccc2c(c1)C(NC(C)=O)C(=O)N2CCN1CCOCC1 (stereo not given)	0	55*	12	nt	1
O=C(O)c1cc(S(=O)(=O)N2CCN(S(=O)(=O)c3ccc4ccccc4c3)CC2)ccc1Br	0	40*	5	6	6
COc1cc(NC(=O)Nc2ccc3c(c2)OCO3)cc(OC)c1OC	43*	-1	0	-1	-1
Cc1cccc(CN(C)C[C@@H]2OCc3cnnn3CCCC(=O)N([C@H](C)CO)C[C@@H]2C)c1	0	-1	nt	nt	15*
O=c1[nH]c(/C=C\c2ccc(O)c(Cl)c2)nc(O)c1[N+](=O)[O-]	1	32	21*	2	7
CC(=NNC(=O)c1ccccc1O)c1c(O)cc(C)oc1=O	nt	nt	11	nt	nt
COCC(=O)NC[C@H]1N[C@H](CO)[C@H]1c1ccc(C2=CCCCC2)cc1	0	-7	nt	nt	37*
S=C(NCCc1ccccn1)Nc1ccc(Cl)cc1	0	-1	6	2	1
CNC[C@@H]1Oc2ncc(-c3ccccc3F)cc2C(=O)N([C@H](C)CO)C[C@@H]1C	0	0	nt	nt	-3
COc1cccc2cccc(/C=N/n3cnnc3)c12	43*	1	nt	-2	1
C[C@H]1CN([C@@H](C)CO)C(=O)Cc2cc(NC(=O)CCCCCC(=O)Nc3ccccc3N)ccc2O[C@@H]1CN(C)Cc1ccc(Oc2ccccc2)cc1	0	-4	nt	nt	29*
C[C@@H]1CCCCO[C@@H](CN(C)S(=O)(=O)c2ccc(Cl)cc2)[C@H](C)CN([C@H](C)CO)C(=O)c2cc(NS(=O)(=O)c3ccc(F)cc3)ccc2O1	0	-1	nt	nt	-1
CCOC(=O)c1cccc(NC(=O)c2ccc3c(c2)OCO3)c1	0	2	1	-2	19*
CN(C)C(=O)[C@@H]1[C@@H](CO)[C@@H]2Cn3c(ccc(-c4ccccc4)c3=O)[C@H]1N2C(=O)C1CCC1	0	-1	nt	nt	-32
